pIC50: −log10 of the molar value. The source made the active and inactive calls. The rule behind the calls is not given here.
Legend:
MCF7 [1] = experiment: Induction of cell cycle arrest in human MCF7 cells assessed as accumulation at G2/M phase at 1 uM after 24 hrs by propidium iodide-staining based flow cytometry (reference value: 12.41%); assay type: functional
MCF7 [2] = experiment: Antitumor activity against human MCF7 cells xenografted in BALB/c nude mouse assessed as tumor growth inhibition at 10 mg/kg, ip administered every other day; assay type: functional, organism-based
How it was run: (§1)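 MCF7 cells transplanted orthotopically into the breast of athymic nude mice. Dosing at 10 mg/kg i.p. in vehicle of polyoxyethylated castor oil/ethanol/saline 1:1:18, with vehicle and saline control groups. Body weight, tumor volume and serum calcium followed.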

[3] = Drug metabolism in human MCF7 cells at 1 uM after 24 hrs by HPLC analysis; assay type: ADME, cell-based; settings: read-out: Drug metabolism
How it was run: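 MCF7 cells were incubated 24 h with 1 µM compound, alongside a medium-only incubation without cells. Mixtures were extracted with chloroform/methanol (3:1, v/v) and quantified by HPLC. Mean ± SEM, n = 3.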

MCF7 [4] = experiment: Antiproliferative activity against human MCF7 cells after 48 hrs by MTT assay; assay type: functional, cell-based; settings: MCF7, 48 h
Vitamin D3 receptor = target: T1, Vitamin D3 receptor (Homo sapiens, UniProt P11473); experiment: Displacement of fluormone VDR red from human full length VDR after 4 hrs by fluorescence polarization assay
T1 sequence (P11473 whole entry): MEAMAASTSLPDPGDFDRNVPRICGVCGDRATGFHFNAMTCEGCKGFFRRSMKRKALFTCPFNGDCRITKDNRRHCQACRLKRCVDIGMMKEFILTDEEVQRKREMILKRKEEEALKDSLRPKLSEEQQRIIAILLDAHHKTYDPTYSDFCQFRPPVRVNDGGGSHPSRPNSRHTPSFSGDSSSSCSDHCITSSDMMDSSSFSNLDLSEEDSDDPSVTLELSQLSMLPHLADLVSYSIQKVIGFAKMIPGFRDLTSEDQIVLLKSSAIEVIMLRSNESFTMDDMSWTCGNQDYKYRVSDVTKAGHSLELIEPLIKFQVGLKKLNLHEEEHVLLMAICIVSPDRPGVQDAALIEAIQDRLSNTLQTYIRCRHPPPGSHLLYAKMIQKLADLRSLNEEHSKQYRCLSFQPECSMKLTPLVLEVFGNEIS

[5] = Half life in Sprague-Dawley rat at 20 mg/kg, po by HPLC analysis; assay type: ADME, organism-based; settings: in vivo
How it was run: (§2)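 Male Sprague-Dawley rats (180−220 g), 4 per group, dosed at 5 mg/kg i.v., 20 mg/kg i.p. or 20 mg/kg p.o. Parameters given as mean ± SD (n = 4).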

Mus musculus [6] = experiment: Hypercalcemic effect in ICR mouse at 30 mg/kg/day, ip administered for 7 days measured on day 8 post-dose by MTB-based assay relative to control; assay type: ADME, organism-based; settings: in vivo, 168 h
How it was run: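 Mice were dosed i.p. over a 7-day period and serum calcium was then measured. Each dose level was compared with a vehicle-treated control group (saline cited as the comparator). Data are mean ± SEM, n = 6 per group. Significance versus vehicle was reported at p < 0.05, 0.01 and 0.001.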

Mus musculus [7] = experiment: Toxicity in BALB/c nude mouse xenografted with human MCF7 cells assessed increase in serum calcium levels at 10 mg/kg, ip administered every other day relative to control; assay type: organism-based; settings: in vivo; how it was run: as §1
[8] = MRT in Sprague-Dawley rat at 20 mg/kg, po by HPLC analysis; assay type: ADME, organism-based; settings: in vivo; how it was run: as §2
MCF7 [9] = experiment: Induction of apoptosis in human MCF7 cells assessed as late apoptotic cells at 1 uM after 24 hrs by Annexin V-FITC/propidium iodide-staining based flow cytometry (reference value: 0.062%); assay type: functional
MCF7 [10] = experiment: Induction of apoptosis in human MCF7 cells xenografted in BALB/c nude mouse at 10 mg/kg, ip administered every other day by TUNEL assay; assay type: functional, organism-based
How it was run: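 Apoptosis in MCF7 orthotopic tumor sections from nude mice given 10 mg/kg i.p. was scored by TUNEL staining.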

[11] = MRT in Sprague-Dawley rat at 5 mg/kg, iv by HPLC analysis; assay type: ADME, organism-based; settings: in vivo; how it was run: as §2
[12] = Half life in Sprague-Dawley rat at 20 mg/kg, ip by HPLC analysis; assay type: ADME, organism-based; settings: in vivo; how it was run: as §2
HepG2 [13] = experiment: Induction of cell cycle arrest in human HepG2 cells at 1 uM after 24 hrs by propidium iodide-staining based flow cytometry; assay type: functional
[14] = Oral bioavailability in Sprague-Dawley rat at 20 mg/kg measured up to 48 hrs after administration by HPLC analysis; assay type: ADME, organism-based; settings: in vivo; how it was run: as §2
HepG2 [15] = experiment: Antiproliferative activity against human HepG2 cells after 48 hrs by MTT assay; assay type: functional, cell-based; settings: HepG2, 48 h
MCF7 [16] = experiment: Induction of cell cycle arrest in human MCF7 cells assessed as upregulation of p21 mRNA levels at 1 uM after 24 hrs by RT-qPCR analysis; assay type: functional, cell-based
How it was run: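 p21 and p27 mRNA levels were measured by real-time quantitative PCR in MCF7 cells treated at 1 µM for 24 h.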

SMILES: CCn1c(C(=O)NCCCN2CCOCC2)ccc1C(CC)(CC)c1ccc(OCCC(O)(CC)CC)c(C)c1
- Activity (MCF7 [1]): 6.96%
- TGI (MCF7 [2]): Active
- metabolised at 24 h, 1 µM [3]: 6%
- pIC50 (MCF7 [4]): 6.59
- pIC50 (Vitamin D3 receptor): 6.39
- half-life [5]: 11.3 h
- Activity (Mus musculus [6]): Toxic
- Activity (Mus musculus [7]): Non-Toxic
- MRT [8]: 15.9 h
- Activity (MCF7 [9]): 2.83%
- Activity (MCF7 [10]): Active
- MRT [11]: 7.55 h
- half-life [12]: 11.7 h
- Activity (HepG2 [13]): Active
- bioavailability [14]: 36.8%
- pIC50 (HepG2 [15]): 5.75
- Activity (MCF7 [16]): Active

SMILES: CCN(CC)CCCNC(=O)c1ccc(C(CC)(CC)c2ccc(OCCC(O)(CC)CC)c(C)c2)n1CC
- Activity (MCF7 [1]): 4.72%
- TGI (MCF7 [2]): Active
- pIC50 (MCF7 [4]): 7.24
- pIC50 (Vitamin D3 receptor): 6.53
- half-life [5]: 6.82 h
- Activity (Mus musculus [7]): Non-Toxic
- MRT [8]: 11 h
- Activity (MCF7 [9]): 4.49%
- Activity (MCF7 [10]): Active
- MRT [11]: 3.85 h
- half-life [12]: 6.21 h
- Activity (HepG2 [13]): Active
- bioavailability [14]: 21.3%
- pIC50 (HepG2 [15]): 6.82
- Activity (MCF7 [16]): Active

Source: ChEMBL document CHEMBL4033800, “Further Developments of the Phenyl-Pyrrolyl Pentane Series of Nonsteroidal Vitamin D Receptor Modulators as Anticancer Agents” (J Med Chem, 2018)
